Screens: PubChem, several laboratories
proKLK7 act – proKLK7 zymogen activators, primary screen, biochemical, fluorescence intensity; Kallikrein-7 (Homo sapiens), P49862; purified proKLK7, EDANS-DABCYL substrate fluorescence; 100% is mature enzyme control, 0% vehicle; activation, % at 7 µM; 370,000 tested, 0.9% active;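 active = activation above the mean of all tested compounds plus 3 SD, computed per campaign excluding outliers beyond control limits, cut at about 13% in these data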
Target sequence (P49862 whole entry, looked up): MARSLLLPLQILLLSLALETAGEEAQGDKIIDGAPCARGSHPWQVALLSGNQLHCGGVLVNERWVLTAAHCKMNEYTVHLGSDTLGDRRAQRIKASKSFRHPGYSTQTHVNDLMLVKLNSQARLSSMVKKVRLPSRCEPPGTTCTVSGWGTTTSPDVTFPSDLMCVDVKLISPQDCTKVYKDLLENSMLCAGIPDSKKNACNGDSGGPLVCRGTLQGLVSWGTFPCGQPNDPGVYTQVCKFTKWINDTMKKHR
NR2E3 ag-1 – NR2E3 agonists in two-hybrid cells, primary screen, cell-based, luminescence, CHO-S, Gal4-NCOR/VP16-NR2E3 | Photoreceptor-specific nuclear receptor (Homo sapiens), Q9Y5X4 | luciferase | inhibition of corepressor binding, % at 3.98 µM | 360,000 tested, 0.35% active | AID 602229, 2012;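 active = inhibition above the mean of all tested compounds plus 3 SD, cut at about 70% in these data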;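 also: 0% = DMSO with NR2E3 transfected cells and 100% = cells lacking NR2E3 construct; higher means lower luciferase signal from less NR2E3 corepressor binding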
GASC-1 inh – inhibitors of GASC-1 histone demethylase, primary screen, biochemical, fluorescence, DELFIA europium; AID 2099, 2009; inhibition, % at 2.35 µM; 330,000 tested, 0.069% active; Lysine-specific demethylase 4C (Homo sapiens), Q9H3R0; GST-JMJD2C(1-420) H3K9me3 demethylation;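 active = more than half of a compound's replicate wells show inhibition beyond 50%, single wells judged on their own value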;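 also: signal counts dimethyl H3K9 product captured on neutravidin plate; 0% = median of DMSO wells and 100% = 0.3 times that DMSO median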
ADAM10 inh – human ADAM10 inhibitors, primary screen, biochemical, QFRET, HTS | 370,000 tested, 0.62% active | Disintegrin and metalloproteinase domain-containing protein 10 (Homo sapiens), O14672 | recombinant ADAM10, EDANS/DABCYL FRET peptide cleavage, 3 h | inhibition, % at 7 µM;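 active = inhibition above a per-campaign cutoff equal to the mean of compounds falling between control-based bounds plus 3 SD, cut at about 20% in these data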;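 also: 0% = DMSO wells while the 100% control is not disclosed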
NR2E3 ag-2 – inhibitors of NR2E3-RetCOR corepressor binding, primary screen, NR2E3 agonist project, biochemical, TR-FRET, GST-NR2E3, biotin-RetCOR | inhibition of corepressor binding, % at 4.78 µM | 1536-well | 320,000 tested, 0.12% active | Photoreceptor-specific nuclear receptor (Homo sapiens), Q9Y5X4 | AID 2300, 2010;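 active = percent inhibition above the cutoff of mean plus 3 SD of all tested compounds, set per screening campaign, cut at about 20% in these data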;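 also: 0% = DMSO wells and 100% = biotin wells as full block of FRET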
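Material: NR2E3–RetCOR corepressor complex | Quantity: 1.35 nM GST-tagged NR2E3 final | Schedule: 5 h at 4 °C | Replication: Singlicate compound wells | Reagent: RetCOR corepressor, biotinylated, 7 nM | Controls: Biotin wells as high control, 0.6% DMSO wells as low control | Signal: TR-FRET, Eu(K)-anti-GST donor, streptavidin-D2 acceptor, ex 340, em 617/671 nm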
ADAM17 inh – ADAM17 inhibitors, primary screen, biochemical, QFRET. inhibition, % at 6.95 µM. recombinant ADAM17, EDANS/DABCYL FRET peptide cleavage. Disintegrin and metalloproteinase domain-containing protein 17 (Homo sapiens), P78536. AID 720648, 2013. 370,000 tested, 0.83% active;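 active = inhibition above the mean of compounds lying between control limits plus 3 SD, set per campaign, cut at about 8.5% in these data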;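 also: 0% = DMSO-only wells as the low control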
NR2E3 ag confirm – NR2E3 agonist confirmation in cells, cell-based, luminescence, CHO-S two-hybrid. inhibition, % at 3.98 µM. 2,300 tested, 51% active. shares compounds with NR2E3 ag-1. CHO-S mammalian two-hybrid NR2E3-NCOR, luciferase luminescence;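 active = average inhibition above a cutoff equal to the mean inhibition of all tested compounds plus one SD, cut at about 70% in these data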;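 also: 0% = DMSO in NR2E3 cells and 100% = DMSO in cells lacking NR2E3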
VP16 counter – GAL4-VP16 reporter modulators, confirmation, counter-screen for NR2E3 agonist project, cell-based, luminescence, CHO-S, high throughput; shares compounds with NR2E3 ag-1; inhibition, % at 3.98 µM; 2,300 tested, 29% active; CHO-S GAL4-VP16 luciferase reporter; AID 624379, 2012;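 active = mean inhibition above a cutoff equal to the average over all tested compounds plus one standard deviation, cut at about 70% in these data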;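 also: luciferase from a UAS reporter driven by GAL4-VP16 transactivation; 0% = DMSO with VP16-transfected cells and 100% = DMSO with cells lacking VP16; higher means less reporter light so more repression of VP16 activity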
The depositor's hits bear a star; i = inactive; · = no result given. Rows were chosen to be rich in hits. Some 2.5% of all compounds tested hit in one or more screens of this group.

SMILES	proKLK7 act	NR2E3 ag-1	GASC-1 inh	ADAM10 inh	NR2E3 ag-2	ADAM17 inh	NR2E3 ag confirm	VP16 counter
O=C(CN1C(=O)C(c2ccc(F)cc2)=NC12CCCC2)Nc1ccc(F)cc1	1.0	74.5*	-1.7	8.0	5.1	3.2	72.7*	54.5
O=C(CN1CCN(C(=O)C2CCCO2)CC1)Nc1cc(C(F)(F)F)ccc1Cl (stereo unspecified)	0.8	-12.0	-9.0	-16.3	-0.8	-4.9	·	·
COc1ccc(CCNC(=O)CSc2nnc3ccc(-c4cccnc4)nn23)cc1	-0.1	-15.6	8.1	6.5	10.0	0.8	·	·
COC(=O)c1c(C)oc2ccc(N(C(=O)c3ccncc3)S(=O)(=O)c3ccc(C)cc3C)cc12	-1.0	91.1*	-1.8	13.1	-1.9	0.4	93.5*	62.4
Cc1cccc(C)c1OCC(O)CN1CCN(c2ccccn2)CC1 (stereo unspecified)	-0.6	-2.0	27.6	2.2	4.3	-3.3	·	·
CCOC(=O)Cc1csc(NC(=S)NC(=O)CC(C)C)n1	0.2	-8.8	4.3	-0.6	-1.4	3.0	·	·
CN(C)C(=S)N=c1ssc(=S)n1Cc1ccccc1	-0.2	90.4*	·	-9.7	·	-3.1	-24.1	-56.2
Cc1ccc(C)c(S(=O)(=O)Nc2ccccc2C(=O)Nc2cc(C)on2)c1	-0.4	48.7	4.5	i	-0.5	-495.9	64.7	37.5
COC1=C(OC)C(=O)C(Sc2ccc3ccccc3c2)=CC1=O	0.0	84.2*	·	-2.8	·	4.4	93.5*	61.5
O=C(COc1cccc(F)c1)NNC(=O)c1cccc(-n2cccc2)c1	0.4	-21.4	1.4	-5.0	0.3	-0.2	·	·
COc1ccc2c(c1)CNC2CS(=O)(=O)NC1CCCC1 (stereo unspecified)	0.1	·	·	-59.9	·	-15.4	·	·
CC(C)CNc1ccc2c(c1)OC[C@H](C)NS2(=O)=O	0.8	·	·	5.2	·	-2.3	·	·
O=C(NC(c1cccnc1)C(F)(F)F)c1cc(COc2ccc3c(c2)CCCC3)on1 (stereo unspecified)	0.5	96.3*	-5.5	16.9	-0.4	7.6	96.8*	78.7*
COCCN(C(=O)Cc1cccs1)C(C(=O)NC1CCCC1)c1cc(OC)c(OC)c(OC)c1 (stereo unspecified)	0.3	-9.2	-26.2	9.0	1.0	-0.9	·	·
COc1ccc(NC(=O)CNC(=O)CC23CC4CC(CC(C4)C2)C3)c(OC)c1	-0.1	-3.8	·	2.9	·	-2.2	·	·
CC1(C)CC(=O)C/C(=N/NC(=O)COc2ccc3ccccc3c2Br)C1	-0.5	0.1	6.7	7.3	2.6	5.2	·	·
O=C(CCN1C(=O)/C(=C/c2ccc3c(c2)OCO3)SC1=S)Nc1ccc(C(=O)O)cc1	0.2	-39.6	1.5	0.4	-0.7	-6.4	·	·
Cc1ccc(C)c(NC(=O)c2ccccc2NS(=O)(=O)c2cc([N+](=O)[O-])ccc2C)c1	0.3	85.5*	7.5	5.4	0.7	2.5	99.3*	89.0*
CN1OC[C@@H]2CN[C@H](c3ccc(-c4ccc(C#N)cc4)cc3)C[C@@H]21	0.4	-61.7	·	-1.4	·	-2.7	·	·
CC1C/C(=N\NC(=S)NCc2ccccc2)CC(C)(C)C1 (stereo unspecified)	0.5	49.0	3.8	2.8	-0.3	-3.0	-31.0	-3.2
FC(F)(F)Oc1ccc(Cn2ccc3ccc(-c4ccc5ccn(Cc6ccccc6)c5c4)cc32)cc1	-1.0	·	·	-23.7	·	-13.1	·	·
CC1CC(C)CN(C(=O)CSc2nnc(N)s2)C1 (stereo unspecified)	-0.5	7.9	6.0	-9.5	1.4	-0.4	·	·
Cc1cccc(/C=N/NC(=O)Cc2cccs2)c1	0.5	-45.9	-3.8	5.6	1.2	1.6	·	·
